# Screens (PubChem)
# Hits are enriched below; roughly 3.7% of the tested compounds scored in any of these assays.
# KCNK3 inh: human KCNK3 channel inhibition, primary screen; O14649; CHO-KCNK3 thallium flux, FluxOR fluorescence; stronger effect = lower value; hit rate 0.84% among 340,000; B-score at 10 µM;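 active means B-score under library mean minus 4 SD, starting fluorescence ratio at most library mean plus 5 SD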;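 further: more negative B-score means stronger inhibition of thallium flux through KCNK3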
# Kir21 block: Kir2.1 (mouse) channel inhibition | hit rate 0.85% among 310,000 | B-score at 10 µM | HEK293-Kir2.1, FluxOR thallium flux fluorescence; stronger effect = lower value | P35561 | AID 1672;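 active means fluorescence ratio B-score at or below minus 3 SD of library scores, with starting-brightness B-score within 2 SD, cut at about -4.2 in these data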;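 further: channel flux triggered by added potassium and thallium sulfate stimulus; B-score of peak minus minimum fluorescence over baseline after thallium stimulus; more negative B-score means stronger Kir2.1 block with less thallium influx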
# hERG protect: compounds protecting human hERG from proarrhythmic drug block; AID 1511; Q12809; CHO-hERG, FluxOR thallium flux, dofetilide IC70 present; hit rate 0.51% among 310,000; activation (rescue from dofetilide block), less the hit threshold, % at 10 µM;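 active means activation above the mean of controls blocked by dofetilide plus 5 SD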;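 further: thallium influx through hERG after potassium depolarization seen as dye fluorescence rise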
# KCNQ1 act: potentiators or activators of human KCNQ1 potassium channel | hit rate 0.35% among 310,000 | CHO-K1 KCNQ1, thallium flux FluxOR fluorescence; stronger effect = higher value | B-score at 10 µM;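 active means fluorescence ratio B-score, a plate-corrected score, at least three library SD, with initial intensity B-score within 5 SD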
# Target sequence (P51787 whole entry, looked up): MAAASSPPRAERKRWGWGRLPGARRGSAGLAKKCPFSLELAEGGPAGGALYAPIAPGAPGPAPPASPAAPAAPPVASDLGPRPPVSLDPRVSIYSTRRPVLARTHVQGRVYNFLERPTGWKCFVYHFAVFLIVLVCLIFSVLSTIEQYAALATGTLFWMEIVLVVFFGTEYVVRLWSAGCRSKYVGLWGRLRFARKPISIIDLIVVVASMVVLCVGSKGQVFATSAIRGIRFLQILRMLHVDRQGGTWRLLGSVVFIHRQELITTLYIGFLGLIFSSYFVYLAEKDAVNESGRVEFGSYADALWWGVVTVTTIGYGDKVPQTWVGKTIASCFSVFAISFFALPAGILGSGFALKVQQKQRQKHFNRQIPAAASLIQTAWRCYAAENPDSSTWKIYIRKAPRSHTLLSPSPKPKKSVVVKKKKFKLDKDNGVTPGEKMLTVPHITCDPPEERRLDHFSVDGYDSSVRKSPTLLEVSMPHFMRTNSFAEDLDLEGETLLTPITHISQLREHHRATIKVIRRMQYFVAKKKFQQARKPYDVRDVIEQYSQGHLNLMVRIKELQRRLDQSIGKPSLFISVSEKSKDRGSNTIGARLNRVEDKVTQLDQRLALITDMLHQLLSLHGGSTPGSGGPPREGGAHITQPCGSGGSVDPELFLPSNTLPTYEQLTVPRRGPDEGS
#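 Schedule – 37 °C overnight plating, 90-min dark dye load, 20-min compound pretreatment · System – stable KCNQ1 CHO-K1 line · Probe or stimulus – thallium- and potassium-containing depolarizing buffer · Measured by – kinetic FluxOR fluorescence, 10 s baseline plus 110 s post-stimulus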
# KCNQ1 inh: blocks the human KCNQ1 potassium channel. hit rate 1.3% among 310,000. CHO-K1 KCNQ1, FluxOR thallium flux fluorescence; stronger effect = higher value. AID 2642. B-score at 10 µM. P51787;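 active means compounds whose thallium flux B-score, printed positive for inhibition, exceeds three library SD while starting fluorescence stays within three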;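 further: channel opened by potassium depolarization with thallium stimulus after 20 min compound exposure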
# KCNK9 block: human KCNK9 channel inhibition; AID 488922; HEK293 KCNK9, FluxOR thallium flux fluorescence; stronger effect = lower value; hit rate 1.2% among 310,000; B-score at 10 µM; Q9NPC2;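 active means ratio B-score over 3 SD below the library mean, with starting fluorescence within 5 SD of its mean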;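 further: negative B-score means less thallium flux so channel inhibition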
# KCNK3 inh conf: confirmation of human KCNK3 two-pore domain potassium channel inhibitors. shares compounds with KCNK3 inh. CHO-KCNK3 thallium flux, FluxOR fluorescence; 0% buffer, 100% carvedilol maximal block. hit rate 99% among 2,400. AID 651638. ratio percent of control, % at 10 µM;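 active means ratio percent of control, averaged over triplicates, above buffer control mean plus 5 SD, cut at about 64% in these data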;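 further: ratio is the fluorescence rise from min to max over baseline after thallium stimulus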
# KCNK3 uninduced: counter-screen for KCNK3 inhibitors: effect in non-induced cells. shares compounds with KCNK3 inh. hit rate 40% among 2,400. thallium flux ratio (lower = more inhibition) at 10 µM. AID 651747. non-induced KCNK3 parental cells, FluxOR thallium flux; stronger effect = lower value;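 active means thallium flux ratio, averaged over three wells, more than 5 SD below the buffer control mean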;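 further: host cells are CHO cells without KCNK3 induction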
# Numbers stand for hits; - = inactive; . = no result shown.
SMILES,KCNK3 inh,Kir21 block,hERG protect,KCNQ1 act,KCNQ1 inh,KCNK9 block,KCNK3 inh conf,KCNK3 uninduced
Nc1c(C(=O)OCC(=O)Nc2cccc([N+](=O)[O-])c2)[nH]c(=O)[nH]c1=O,-,.,.,.,.,.,.,.
CSc1ncccc1C(=O)N1CCN(S(=O)(=O)c2ccc(F)cc2)CC1,-,-,-,-,-,-,.,.
COc1cc(OC)cc(C(=O)N[C@H](C(=O)Nc2nc(-c3ccc(F)c(F)c3)cs2)C(C)C)c1,-11,-,-,-,-,-,100,-
Cc1ccccc1-n1c(SCC(=O)c2c(N)n(C3CC3)c(=O)[nH]c2=O)nnc1N1CCOCC1,-,.,.,.,.,.,.,.
O=C(CCNS(=O)(=O)c1ccccc1F)N1CCN(C(c2ccccc2)c2ccccc2)CC1,-8.9,-,-,-,-,-7.4,101,-
O=C(COC(=O)c1ccc(S(=O)(=O)N2CCCCCC2)cc1)NCc1ccc(Cl)cc1,-,.,.,.,.,.,.,.
Cc1ccc(S(=O)(=O)N2CCOCC2)cc1NC(=O)COC(=O)CNC(=O)c1ccc(C(C)(C)C)cc1,-,-,-,-,-,-,.,.
COc1ccc(/C=C/c2c(-c3ccc(OC)cc3)oc3ccc(-c4ccc(OC)cc4)cc23)cc1,-,-,-,-,-,-,.,.
COc1ccc(C(=O)NC(C(=O)NCC2(N3CCCCC3)CCCCC2)C(C)C)cc1 (stereo not drawn),-,.,.,.,.,.,.,.
CCc1ccc(N2CC(C(=O)N/N=C/c3cc([N+](=O)[O-])ccc3O)CC2=O)cc1 (stereo not drawn),-9.1,-,-,-,-,-,90.7,-
Cc1ccc(C2=NS(=O)(=O)N(C)C(C(=O)Nc3ccc4c(c3)OCO4)=C2)cc1,-9.96,-,-,-,-,-6.69,122.3,0.143
O=C(/C(=C\c1ccccc1)c1nc2ccccc2[nH]1)c1ccc(Cl)cc1,-,-,-,-,-,-,.,.
COc1nc2ccccc2nc1N1CCN(c2ccc(F)cc2)CC1,-9.8,-,-,-,-,-,113,-
O=C(CSCc1c(F)cccc1Cl)NCCSCc1ccco1,-,-,-,-,-,-,.,.
Clc1ccc(-c2nc3ccccc3nc2-c2ccccc2)cc1,-,-,-,-,-,-,.,.
Cc1ccc(C(=O)NCC(=O)N2CCN(c3cccc(Cl)c3)CC2)s1,-,.,.,.,.,.,.,.
N#C/C(=C(/O)CSc1nnc(Cc2cccs2)n1C1CCCCC1)c1nc2ccccc2[nH]1,-,-,-,-,-,-,.,.
COc1ccccc1/C=N/NC(=O)c1cc2c(ccc3ccccc32)o1,-12,-,-,-,-,-,85,-
Cc1ccc2c(c1)N(C(=O)CCC(=O)NCc1ccccn1)CC(C)O2 (stereo not drawn),-,-,-,-,-,-,.,.
CCc1cc(C(=O)Nc2cc(S(=O)(=O)N(C)C)ccc2C)sc1C,-9.3,-,-,-,-,-,90,-
CCCCCCc1cc2cc(C(=O)Nc3ccccc3OC)c(=O)oc2cc1O,-,-,-,-,-,-,.,.
CCOc1ccccc1NC(=O)c1cc(-c2cc(OC)c(OC)c(OC)c2)nc2ccccc12,-9.7,-,-,-,-,-,132.3,0.0927
C=C(C)CSc1nc(N)cc(=O)[nH]1,-21,-,-,-,-,-,67,-
CC(=O)c1ccc(NC(=S)Nc2ccn(Cc3ccc(Br)cc3)n2)cc1,-,-,-,-,-,-,.,.
CC(C)=CCc1c(O)ccc2c1OC(c1ccc(O)c(O)c1)CC2=O (stereo not drawn),-12,-7.1,-,-,-,-6.6,138,0.12
Cc1cccc(C(=O)NCC(=O)OCCOc2ccccc2Cl)c1,-9.14,-,-,-,-,-,86.3,-
COc1ccc(/C=N/NC(=O)c2cc(-c3ccccc3OC)nc3ccccc23)cc1COC(C)=O,-11,-,-,-,-,-,97,-
CN1CCC(CC(C(=O)N2CCCC2)(c2ccccc2)c2ccccc2)C1 (stereo not drawn),-,.,.,.,.,.,.,.
